Published values of several laboratories.
Lines come from different studies, so protocols differ.
Medium: plasma

| SMILES | test system | setting | AUC(0-t) |
| --- | --- | --- | --- |
| CCCCC1=NC2(CCCC2)C(=O)N1Cc1ccc(-c2ccccc2S(=O)(=O)Nc2noc(C)c2C)c(COCC)c1 | human | oral, 200 mg, single dose, fed, healthy volunteers, tablet | 50500 ng·h/mL |
| C[C@@H](Oc1ccc(S(C)(=O)=O)cc1C(=O)N1C[C@@H]2C[C@]2(c2cc(C(F)(F)F)on2)C1)C(F)(F)F | human | oral, 25 mg | 12 µM·h |
| CC(C)(O)c1ccccc1-c1ccc2[nH]c(/C=C/c3ccc(C(F)(F)F)cc3)nc2c1 | male human | oral, 5 mg, single dose, fasted | 350 ng·h/mL |
| CCO[C@H]1CCN(Cc2c(OC)cc(C)c3[nH]ccc23)[C@H](c2ccc(C(=O)O)cc2)C1 | human | oral, 50 mg, multiple doses, twice daily, patients | 8570 ng·h/mL |
| C[C@@]1(c2cc(NC(=O)c3ccc(C#N)cn3)ccc2F)C=CSC(N)=N1 | human | oral, 150 mg, single dose | 14300 ng·h/mL |
| COc1cc(N2CCC(N3CCN(C)CC3)CC2)ccc1Nc1ncnc(Nc2ccccc2S(=O)(=O)C(C)C)n1 | human | oral, 50 mg, multiple doses, patients | 4640 ng·h/mL |
| Oc1cc(O)c2c(c1)O[C@@H](c1ccc(O)c(O)c1)[C@@H](O)C2 | human | oral, 30 mg, single dose | 6.9 ng·h/mL |
| COCCOc1cnc2ccn([C@H](C)c3nnc4c(F)cc(-c5cnn(C)c5)cn34)c(=O)c2c1 | human | oral, 200 mg, multiple doses, once daily, patients | 36900 ng·h/mL |
| C#Cc1cccc(Nc2ncnc3cc(OCCOC)c(OCCOC)cc23)c1 | human | oral, 50 mg, multiple doses, once daily, patients | 24.9 µM·h |
| OC[C@H]1O[C@@H](c2ccc(Cl)c(Cc3ccc(O[C@H]4CCOC4)cc3)c2)[C@H](O)[C@@H](O)[C@@H]1O | human | oral, 100 mg, single dose | 20 µM·h |
| CCNCCCNC/C=C\CNCCCNCC | human | intravenous, 150 mg, patients, infusion | 473 ng·h/mL |
| CC(C)n1cc(C#N)c2cc(-n3cc(C(=O)O)cn3)ccc21 | human | oral, 400 mg, single dose, fasted, healthy volunteers | 91500 ng·h/mL |
| CCOc1cc2ncc(C#N)c(Nc3ccc(OCc4ccccn4)c(Cl)c3)c2cc1NC(=O)/C=C/[C@H]1CCCN1C | human | oral, 80 mg, single dose | 357 ng·h/mL |
| O=C(O)C[C@H](O)C[C@H](O)/C=C/c1c(C2CC2)nc2ccccc2c1-c1ccc(F)cc1 | human | oral, 2 mg, single dose, fasted, healthy volunteers, tablet | 243 ng·h/mL |
| FC(F)(F)c1ccc(CNc2ccc(Cc3c[nH]c4ncc(Cl)cc34)cn2)cn1 | human | oral, 800 mg, multiple doses, patients | 22300 ng·h/mL |
| O=C(/C=C/c1cccc(S(=O)(=O)Nc2ccccc2)c1)NO | human | intravenous, 1900 mg/m², patients | 72100 ng·h/mL |
| NS(=O)(=O)c1ccc(NC(=O)Nc2ccc(F)cc2)cc1 | human | oral, 1000 mg, multiple doses, once daily | 70700 ng·h/mL |
| Nc1cc(C(F)(F)F)c(-c2cc(N3CCOCC3)nc(N3CCOCC3)n2)cn1 | human | oral, 100 mg/day, patients | 8800 ng·h/mL |
| Cc1nc(NC(=O)N2CCC[C@H]2C(N)=O)sc1-c1ccnc(C(C)(C)C(F)(F)F)c1 | human | oral, 350 mg, patients | 27600 ng·h/mL |
| C=CC(=O)N1CCC(Oc2cc3c(Nc4ccc(Cl)c(Cl)c4F)ncnc3cc2OC)CC1 | human | oral, 16 mg, single dose, fed | 474 ng·h/mL |
| COc1cc2c(cc1OC)CN(CCc1ccc(NC(=O)c3cc(OC)c(OC)cc3NC(=O)c3cnc4ccccc4c3)cc1)CC2 | human | intravenous, 1 mg/kg, patients | 5.4 µM·h |
| C[C@@H](Oc1ccc(S(C)(=O)=O)cc1C(=O)N1C[C@@H]2C[C@]2(c2cc(C(F)(F)F)on2)C1)C(F)(F)F | human | oral, 25 mg, fed, tablet | 11 µM·h |
| CO[C@@H]1[C@H](OC(=O)N2CC(CCN3CCOCC3)C2)CC[C@]2(CO2)[C@H]1[C@@]1(C)O[C@@H]1CC=C(C)C | human | subcutaneous, 2.4 mg, single dose, healthy volunteers | 8.07 ng·h/mL |
| CNCC[C@H](Oc1cccc2ccccc12)c1cccs1 | female human | oral, 30 mg, multiple doses, once daily | 135 ng·h/mL |
| COc1ccc([C@@H]2CN(C(=O)[C@@H](O)CO)C[C@@]2(C)[C@@H](C)O)cc1OC1CN(c2ccc(C)cn2)C1 | human | oral, 5 mg, single dose, healthy volunteers | 1590 ng·h/mL |
| C[C@@H](Nc1cc(F)cc(F)c1)c1cc(C(=O)N(C)C)cc2c(=O)cc(N3CCOCC3)oc12 | human | oral, 360 mg, single dose, patients | 8350 ng·h/mL |
| CO[C@H]1CC[C@H](N2C(=O)CNc3ncc(-c4ccc(C(C)(C)O)nc4)nc32)CC1 | human | oral, 7.5 mg, patients | 319 ng·h/mL |
